One series relates to HUVEC. Briefly: Cytotoxicity against human HUVEC cells assessed as reduction in cell viability at 10 uM incubated for 48 hrs by MTT assay. The series is classed as cell-based. Put shortly: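 Cells plated at 3~5 × 10^3 per well and allowed 24 h before exposure to compound or DMSO (negative control) for 48 h. MTT was added for 4 h, formazan dissolved in DMSO and absorbance read at 490 nm. Inhibition was calculated relative to DMSO and blank.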
Background: Tetrazolium assays rely on reduction of a dye to a coloured formazan, in cell work by metabolically active cells.

A short description of series [1]: Cytotoxicity against human HOSEC cells assessed as reduction in cell viability at 10 uM incubated for 48 hrs by MTT assay. The series is classed as cell-based. As to conditions: hose. Put shortly: (§1)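 Cells plated at 3~5 × 10^3 per well and allowed 24 h before exposure to compound or DMSO (negative control) for 48 h. A2780/T and KB-VIN were grown in DMEM/F12 with 10% FBS, and HUVEC, HOSEC and T29 in RPMI-1640 with 10% FBS, all at 37 °C under 5% CO₂. MTT was added for 4 h, formazan dissolved in DMSO and absorbance read at 490 nm. Inhibition was calculated relative to DMSO and blank.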

Series [2] can be described thus: Cytotoxicity against human T29 cells assessed as reduction in cell viability at 10 uM incubated for 48 hrs by MTT assay. The series is classed as cell-based. As to conditions: t29, 48 h. Put shortly:
as §1

The test system of another series is A2780/Taxol. Put plainly: Cytotoxicity against human A2780T cells assessed as reduction in cell viability at 10 uM incubated for 48 hrs by MTT assay. Type of series: cell-based. Put shortly:
as §1

Series [3] is described as follows: Reversal of multidrug resistance activity in P-gp overexpressing human A2780T cells assessed as potentiation of PTX-induced cytotoxicity by measuring reversal ratio at 10 uM incubated for 48 hrs in presence of paclitaxel by MTT assay. Type of series: functional, A2780/Taxol. In a few lines: (§2)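 Resistant cells were plated at 3~5 × 10^3 per well, given 24 h, then co-treated with test compound plus a range of anticancer drug concentrations (PTX for A2780/T, VCR for KB-VIN, cisplatin for A2780/CDDP) or DMSO for 48 h. Read-out was by MTT, 4 h at 37 °C, with absorbance at 490 nm. Reversal ratio = IC50 (drug alone) / IC50 (drug with compound).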

Series [4] in a line: Reversal of multidrug resistance activity in human A2780/CDDP cells assessed as potentiation of CDDP-induced cytotoxicity by measuring reversal ratio at 10 uM incubated for 48 hrs in presence of CDDP by MTT assay. Type of series: functional. In a few lines:
as §2

Series [5] is described as follows: Reversal of multidrug resistance activity in P-gp overexpressing human KB-VIN cells assessed as potentiation of VCR-induced cytotoxicity by measuring reversal ratio at 10 uM incubated for 48 hrs in presence of VCR by MTT assay. The series is classed as functional. Put shortly: as §2
Series [6] is described as follows: Cytotoxicity against human KB-VIN cells assessed as reduction in cell viability at 10 uM incubated for 48 hrs by MTT assay. Type of series: cell-based. Put shortly:
as §1

For `CCOc1ccc2c(=O)cc(CC)oc2c1COC(=O)c1cc(OC)c(OC)cc1OC`, the Activity result (with HUVEC; in series [1]; in series [2]; in the series with A2780/Taxol) was “Non-Toxic” throughout. Also, the values for the Ratio in series [3] and in series [4] were 457 and 0.88, respectively.

Turning to `CCCCCc1ccc(C(=O)OCc2c(OC)ccc3c(=O)cc(CC)oc23)cc1`, the Activity entry (in the series on HUVEC; in series [1]; in series [2]; in the series on A2780/Taxol) was “Non-Toxic” in each case. In series [3], the Ratio worked out at 173.

Turning to `CCc1cc(=O)c2ccc(OC)c(COC(=O)c3ccccc3[N+](=O)[O-])c2o1`, the Activity result (in the series with HUVEC; in series [1]; in series [2]; with A2780/Taxol) was “Non-Toxic” in each case. Moreover, the Ratio in series [3] turned out to be 172.

Consider `CCc1cc(=O)c2ccc(OC(C)C)c(COC(=O)/C=C/c3ccc(OC)cc3)c2o1`, for which the Activity entry (with HUVEC; in series [1]; in series [2]; in the series with A2780/Taxol; in series [6]) was “Non-Toxic” in each case. Besides, the Ratio in series [3] amounted to 490; in series [5], 342; in series [4], 0.97.

Consider `CCc1cc(=O)c2ccc(OC)c(COC(=O)c3cc(OC)c(OC)cc3OC)c2o1`, for which the Activity entry (in the series on HUVEC; in series [1]; in series [2]; with A2780/Taxol; in series [6]) was “Non-Toxic” throughout. Moreover, the Ratio in series [3] came out at 284; in series [5], 579.

In the case of `CCc1cc(=O)c2ccc(OC)c(COC(=O)c3ccc(F)cc3)c2o1`, the Activity result (in the series with HUVEC; in series [1]; in series [2]; with A2780/Taxol) was “Non-Toxic” each time. Besides, the Ratio in series [3] is 53.

As for `CCc1cc(=O)c2ccc(OC)c(COC(=O)Cc3ccccc3C)c2o1`, the Activity entry (in the series on HUVEC; in series [1]; in series [2]; in the series on A2780/Taxol) was “Non-Toxic” each time. Further, the Ratio in series [3] was determined as 99.

On to `CCOc1ccc2c(=O)cc(CC)oc2c1COC(=O)c1ccc(C#N)cc1`, for which the Activity entry is “Non-Toxic” with HUVEC, “Non-Toxic” in series [1], “Non-Toxic” in series [2] and “Toxic” in the series on A2780/Taxol. Moreover, the Ratio in series [3] stood at 20.

As to `CCc1cc(=O)c2ccc(OC)c(COC(=O)c3cccc(OC)c3)c2o1`, the Activity result (with HUVEC; in series [1]; in series [2]; in the series with A2780/Taxol) was “Non-Toxic” in each case. Besides, in series [3], the Ratio was determined as 147.

`CCc1cc(=O)c2ccc(OC)c(COC(=O)c3ccc(C#N)cc3)c2o1`: the Activity entry in the series on HUVEC is reported as “Non-Toxic”; in series [1], “Toxic”; in series [2], “Toxic”; in the series on A2780/Taxol, “Non-Toxic”. In addition, the Ratio in series [3] is recorded as 8.

`CCc1cc(=O)c2ccc(OC(C)C)c(COC(=O)c3ccc(C#N)cc3)c2o1`: the Activity result with HUVEC is on record as “Non-Toxic”; in series [1] it was “Non-Toxic”; in series [2] it was “Non-Toxic”; in the series on A2780/Taxol it was “Toxic”. Besides, the Ratio in series [3] is 10.

On to `CCc1cc(=O)c2ccc(OC)c(COC(=O)/C=C/c3ccc(OC)cc3)c2o1`, for which the Activity entry is given as “Non-Toxic” in the series on HUVEC; “Toxic” in series [1]; “Toxic” in series [2]; “Toxic” with A2780/Taxol; “Non-Toxic” in series [6]. Besides, the Ratio in series [3] came to 414; in series [5], 420.

In the case of `CCc1cc(=O)c2ccc(OC)c(COC(=O)c3ccc(C(C)(C)C)cc3)c2o1`, the Activity entry is “Non-Toxic” in the series with HUVEC, “Non-Toxic” in series [1], “Non-Toxic” in series [2] and “Toxic” in the series with A2780/Taxol. Also, the Ratio in series [3] came out at 158.

In the case of `CCc1cc(=O)c2ccc(OC)c(COC(=O)c3cc([N+](=O)[O-])ccc3Cl)c2o1`, the Activity result (in the series on HUVEC; in series [1]; in series [2]; in the series on A2780/Taxol) was “Non-Toxic” in each case. In addition, in series [3], the Ratio was found to be 57.

As for `CCc1cc(=O)c2ccc(OC)c(COC(=O)c3c(F)cccc3F)c2o1`, the Activity entry (with HUVEC; in series [1]; in series [2]; with A2780/Taxol) was “Non-Toxic” each time. Further, the Ratio in series [3] was 43.

Take `CCc1cc(=O)c2ccc(OC)c(COC(=O)/C=C/c3ccccc3)c2o1`: the Activity result (in the series on HUVEC; in series [1]; in series [2]; in the series with A2780/Taxol; in series [6]) was “Non-Toxic” throughout. Also, the Ratio in series [3] is 427; in series [5], 343.

In the case of `CCc1cc(=O)c2ccc(OC)c(COC(=O)c3ccccc3Br)c2o1`, the Activity entry was “Non-Toxic” in the series on HUVEC, “Non-Toxic” in series [1], “Non-Toxic” in series [2] and “Toxic” with A2780/Taxol. Besides, the Ratio in series [3] amounted to 23.

Regarding `CCc1cc(=O)c2ccc(OC(C)C)c(COC(=O)c3cc(OC)c(OC)c(OC)c3)c2o1`, the Activity result (with HUVEC; in series [1]; in series [2]; with A2780/Taxol) was “Non-Toxic” each time. Also, the Ratio came to 503 in series [3] and 0.99 in series [4].

Regarding `CCc1cc(=O)c2ccc(OC)c(COC(=O)c3ccc(Cl)c([N+](=O)[O-])c3)c2o1`, the Activity result was “Non-Toxic” in the series with HUVEC, “Toxic” in series [1], “Toxic” in series [2] and “Non-Toxic” in the series on A2780/Taxol. Further, in series [3], the Ratio is on record as 14.

Turning to `CCc1cc(=O)c2ccc(OC)c(COC(=O)c3ccc(Cl)cc3Cl)c2o1`, the Activity entry (in the series with HUVEC; in series [1]; in series [2]; in the series with A2780/Taxol) was “Non-Toxic” each time. Further, the Ratio in series [3] was 126.

Take `CCc1cc(=O)c2ccc(OC)c(COC(=O)/C=C/c3ccc(Cl)cc3)c2o1`: the Activity result (in the series on HUVEC; in series [1]; in series [2]; in the series with A2780/Taxol) was “Non-Toxic” throughout. The Ratio in series [3] amounted to 53.

As for `CCc1cc(=O)c2ccc(OC)c(COC(=O)c3ccc(N)c(C)c3)c2o1`, the Activity entry (in the series on HUVEC; in series [1]; in series [2]; in the series on A2780/Taxol) was “Non-Toxic” each time. Moreover, in series [3], the Ratio is recorded as 177.

For `CCc1cc(=O)c2ccc(OC)c(COC(=O)c3ccc(OC)c(OC)c3)c2o1`, the Activity result in the series with HUVEC is recorded as “Non-Toxic”; in series [1] it was “Non-Toxic”; in series [2] it was “Non-Toxic”; in the series with A2780/Taxol, “Toxic”; in series [6], “Non-Toxic”. Besides, the results for the Ratio in series [3] and in series [5] were 260 and 105, respectively.

For `CCc1cc(=O)c2ccc(OC)c(COC(=O)Cc3cc(OC)c(OC)c(OC)c3)c2o1`, the Activity entry in the series on HUVEC is listed as “Non-Toxic”; in series [1] it was “Non-Toxic”; in series [2], “Non-Toxic”; in the series on A2780/Taxol, “Toxic”. Further, the Ratio in series [3] is listed as 54.

Take `CCCc1ccc(C(=O)OCc2c(OC)ccc3c(=O)cc(CC)oc23)cc1`: the Activity result in the series on HUVEC is “Non-Toxic”; in series [1], “Non-Toxic”; in series [2], “Non-Toxic”; in the series on A2780/Taxol, “Toxic”. In addition, in series [3], the Ratio was 36.

`CCc1cc(=O)c2ccc(OC)c(COC(=O)Cc3ccc(Cl)cc3)c2o1`: the Activity result (with HUVEC; in series [1]; in series [2]; with A2780/Taxol) was “Non-Toxic” throughout. Further, the Ratio in series [3] is on record as 89.

For the origin of these results see ChEMBL document CHEMBL4706532, “New Seco-DSP derivatives as potent chemosensitizers” (Eur J Med Chem, 2020).
